# Experimental data pooled from the literature.
# Target: Cyclin-dependent kinase 16 (CDK16, Homo sapiens, UniProt Q00536)
SMILES,test,setting,remaining binding [%]
F[C@@H]1CCN(c2nccc(-c3cnn4ncccc34)n2)C1,binding,1 µM,100
CC(C)CC(=O)N1CCc2nc(-c3ccc(Br)cc3)nc(N(C)Cc3ccccc3)c2C1,"cell-free assay, competition with immobilised ligand",0.1 µM,100
CNC(=O)[C@@H]1CC[C@@H](n2c(-c3ccc4cnccc4c3)nc3ccc(C(=O)NCc4cccc(C(N)=O)c4)cc32)C1,"binding, competition with immobilised ligand",1 µM,100
N[C@H]1CCN(c2nccc(-c3cnn4ncccc34)n2)C1,binding,1 µM,100
O=C(c1ccc(Nc2nccc(-c3cc4ccccc4s3)n2)cc1)N1CCC(N2CCCC2)CC1,"binding, competition with immobilised ligand",1 µM,58
CCN1CCN(Cc2ccc(C(=O)Nc3ccc(C)c(Oc4ccc5c(c4)CC(=O)N5)c3)cc2C(F)(F)F)CC1,"binding, competition with immobilised ligand",1 µM,100
C[C@@H]1CN(c2ccc3ncc(-c4ccc5[nH]nc(C6CC6)c5c4)n3n2)C[C@H](C)O1,"binding, competition with immobilised ligand",50 nM,98
O=C(NCC1CCOCC1)c1n[nH]cc1NC(=O)c1c(F)cccc1F,"binding, competition with immobilised ligand",1 µM,57
Cc1noc([C@H]2C[C@@H](c3ccc(C(F)(F)F)cc3)CN(C(=O)N3CCS(=O)(=O)C3)C2)n1,"cell-free assay, competition with immobilised ligand",1 µM,100
COc1ccnn2ncc(-c3ccnc(N(C)C)n3)c12,binding,1 µM,100
c1ccc(N2CCN(Cc3nc4ccccc4[nH]3)CC2)nc1,"binding, competition with immobilised ligand",1 µM,100
C[C@@H](c1ccc(-n2cnc3c(N)ncnc32)cc1)N1CCc2nn(C)c(Cc3ccccc3)c2C1=O,"binding, competition with immobilised ligand",0.1 µM,67
COc1cnc(Nc2cccc(S(N)(=O)=O)c2)nc1N1CCN(c2ccccc2)CC1,"binding, competition with immobilised ligand",1 µM,79
O=C(c1ccc(Nc2ncc(Cl)c(-c3ccc(Cl)s3)n2)cc1)N1CCC(N2CCCC2)CC1,"binding, competition with immobilised ligand",1 µM,0.2
CSc1cccnc1N1CCN(Cc2nc3ccccc3[nH]2)CC1,"cell-free assay, competition with immobilised ligand",1 µM,81
C=CC(=O)N1CCC(C(=O)NCC(=O)N2CCN(c3nc(-c4cnc(N)nc4C(F)F)nc(N4CCOCC4)n3)CC2)CC1,"binding, competition with immobilised ligand",1 µM,100
CS(=O)(=O)NCC[C@H](NC(=O)c1cncc2c1cnn2-c1ccc(F)cc1)c1ccnc(S(C)(=O)=O)c1,"cell-free assay, competition with immobilised ligand",1 µM,100
CC1CCCN1c1nccc(-c2cnn3ncccc23)n1 (stereo not shown),binding,1 µM,100
O=C(O)[C@@H]1[C@@H](Cn2nnc3ccccc3c2=O)CC[C@H]1C(=O)c1ccc(OCCC2CCOCC2)cc1,"cell-free assay, competition with immobilised ligand",1 µM,100
CN(CCCC(F)(F)F)c1nccc(-c2cnn3ncccc23)n1,binding,1 µM,100
Cc1c(NC(=O)c2cc(C(N)=O)nc3cc(F)ccc23)c(C(F)(F)F)nn1Cc1ccc(C(C)(C)C)cc1,"cell-free assay, competition with immobilised ligand",1 µM,100
c1cnn2ncc(-c3ccnc(N4CCC45COC5)n3)c2c1,binding,1 µM,97
c1cncc(-c2cccc(Nc3nccc(NC4CCCCC4)n3)c2)c1,"binding, competition with immobilised ligand",10 µM,95
Cc1nc(N2CC[C@@H](O)C2)ncc1-c1cc(C(F)(F)F)cc2[nH]ncc12,"binding, competition with immobilised ligand",1 µM,75
O=C(NCCCN1CCOCC1)c1ccc(Nc2nccc(-c3cc4ccccc4s3)n2)cc1,"binding, competition with immobilised ligand",1 µM,75
